Laboratory results as given in ChEMBL document CHEMBL1125654, “New inhibitors of human renin that contain novel replacements at the P2 site” (J Med Chem, 1991).

Assays:
[1] = Partition coefficient (logD7.4); conditions: octanol/water
Cathepsin D [2] = biological target: T1, Cathepsin D (Bos taurus, UniProt P80209); assay: (§1) Inhibitory activity against bovine cathepsin D was determined
T1 sequence (P80209 whole entry): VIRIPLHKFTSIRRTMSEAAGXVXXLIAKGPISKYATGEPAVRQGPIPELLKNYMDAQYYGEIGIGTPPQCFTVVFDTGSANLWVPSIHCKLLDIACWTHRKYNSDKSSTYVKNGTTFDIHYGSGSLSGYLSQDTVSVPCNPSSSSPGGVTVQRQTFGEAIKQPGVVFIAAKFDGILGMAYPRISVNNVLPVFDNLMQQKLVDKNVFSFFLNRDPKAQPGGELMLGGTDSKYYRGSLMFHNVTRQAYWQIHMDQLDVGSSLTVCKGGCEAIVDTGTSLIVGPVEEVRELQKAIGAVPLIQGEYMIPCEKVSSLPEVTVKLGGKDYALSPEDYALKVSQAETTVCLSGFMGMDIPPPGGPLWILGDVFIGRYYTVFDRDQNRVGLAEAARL
Summary of the method: (§2)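 Bovine cathepsin D activity assayed in duplicate as hydrolysis of bovine hemoglobin (2× crystallized) at pH 3.2, 37 °C. Net absorbance at 280 nm read in acid-precipitated supernatants of inhibited vs uninhibited controls. IC50 from six inhibitor concentrations by nonlinear regression.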

Renin [3] = biological target: T2, Renin (Homo sapiens, UniProt P00797); assay: Inhibitory activity against monkey plasma renin.; format: cell-free, Cercopithecidae; conditions: target entry is the homologue from another species
T2 sequence (P00797 whole entry): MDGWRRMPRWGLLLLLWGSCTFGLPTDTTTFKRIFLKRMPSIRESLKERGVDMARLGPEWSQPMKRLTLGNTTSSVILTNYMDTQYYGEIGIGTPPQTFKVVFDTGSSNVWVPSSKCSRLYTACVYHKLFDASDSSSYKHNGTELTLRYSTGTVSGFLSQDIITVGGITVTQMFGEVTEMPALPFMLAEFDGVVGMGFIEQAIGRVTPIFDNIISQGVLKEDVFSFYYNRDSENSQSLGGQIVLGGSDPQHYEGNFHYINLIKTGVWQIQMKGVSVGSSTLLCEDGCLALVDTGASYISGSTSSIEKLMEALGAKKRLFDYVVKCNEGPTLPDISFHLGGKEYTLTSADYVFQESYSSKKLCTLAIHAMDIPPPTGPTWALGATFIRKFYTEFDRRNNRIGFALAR
Summary of the method: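 Plasma from salt-depleted, furosemide-treated monkeys (native renin and angiotensinogen) incubated with maleate buffer (pH 6.0), PMSF and inhibitor in DMSO for 60 min at 37 °C. Plasma renin activity was 3–8 ng AI/mL per h. Percent inhibition was taken vs DMSO vehicle tubes, and IC50 from six concentrations by nonlinear regression.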

Renin [4] = biological target: T2, Renin; assay: Inhibitory activity against human plasma renin; G means not measured; format: cell-free
Cathepsin D (Bos taurus) = biological target: T3, Cathepsin D (Bos taurus) (UniProt P80209); assay: as §1; conditions: concentration not given here; summary of the method: as §2
T3 sequence (whole entry): T1 sequence (P80209 whole entry)

[5] = solubility in phosphate buffer at pH 7.4; format: physicochemical
Renin [6] = biological target: T2, Renin; assay: Inhibitory activity against human plasma renin; format: cell-free
Cathepsin D [7] = biological target: T1, Cathepsin D; assay: Inhibitory activity against bovine Cathepsin D was determined; summary of the method: as §2
Renin (Homo sapiens) = biological target: T4, Renin (Homo sapiens) (UniProt P00797); assay: Inhibitory activity against monkey plasma renin was determined at 10e-5 M concentration; format: cell-free; conditions: Cercopithecidae, target entry is the homologue from another species
T4 sequence (whole entry): T2 sequence (P00797 whole entry)
Summary of the method: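 Angiotensin I generated from monkey plasma (native renin and angiotensinogen) with maleate buffer pH 6.0, PMSF and inhibitor in DMSO, 60 min at 37 °C. Percent inhibition estimated against DMSO vehicle control tubes. Plasma renin activity 3–8 ng AI/mL per h.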

SMILES	logD ([1]; pH 7.4, logD)	IC50 (Renin [3]) [nM]	IC50 (Renin [6]) [nM]	further results
CCC(C)CNC(=O)C[C@H](O)C(CC(C)C)NC(=O)C(CC#CCNC(C)=O)NC(=O)C(Cc1cccc2ccccc12)Cc1cccc2ccccc12 (stereo in doubt; 55a)	5.32	4.6	–	IC50 (Cathepsin D [2]): 78 nM; IC50 (Renin [4]): 2 nM
CC(=O)NCC#CCC(NC(=O)C(Cc1cccc2ccccc12)Cc1cccc2ccccc12)C(=O)NC(CC1CCCCC1)[C@@H](O)CC(=O)N1CCOC(CCN)C1 (some centres not stated)	–	9	–	inhibition (Cathepsin D (Bos taurus)): 0.3%
C/N=C(\S)NCCCCC(NC(=O)C(Cc1cccc2ccccc12)Cc1cccc2ccccc12)C(=O)NC(CC(C)C)[C@@H](O)CC(=O)NC(CC(C)C)C(=O)NCc1ccccc1 (some centres not stated)	6.7	99	60	solubility [5]: < 10 µg/mL
CCC(C)CNC(=O)C[C@H](O)C(CC(C)C)NC(=O)C(CCCC/N=C(/S)NC)NC(=O)C(Cc1cccc2ccccc12)Cc1cccc2ccccc12 (some centres not stated)	5.71	23	13	solubility [5]: < 10 µg/mL; IC50 (Cathepsin D [7]): 781 nM
CCC(C)CNC(=O)C[C@H](O)C(CC(C)C)NC(=O)C(CCCCNP(=O)(Oc1ccccc1)Oc1ccccc1)NC(=O)C(Cc1cccc2ccccc12)Cc1cccc2ccccc12 (some centres not stated)	–	–	740	logD ([1]; pH 7.4): 7.88; inhibition (Renin (Homo sapiens)): 48%
CCC(C)CNC(=O)C[C@H](O)C(CC(C)C)NC(=O)C(CCCCNS(=O)(=O)c1ccc(C)cc1)NC(=O)C(Cc1cccc2ccccc12)Cc1cccc2ccccc12 (some centres not stated)	6.7	–	3000	inhibition (Renin (Homo sapiens)): 48%
NCCC1CN(C(=O)C[C@H](O)C(CC2CCCCC2)NC(=O)C(CC#CC/N=C(/N)N[N+](=O)[O-])NC(=O)C(Cc2cccc3ccccc23)Cc2cccc3ccccc23)CCO1 (some centres not stated)	–	–	–	inhibition (Cathepsin D (Bos taurus)): 0.7%
